# This is a sample that favours compounds with a hit; in the whole collection about 2.8% have one here.
# TNAP inh no acc – inhibitors of human TNAP without phosphate acceptor; purified TNAP, CDP-star luminescence, 30 min; inhibition, % at 20 µM; 200,000 tested, 0.26% active; P05186;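 active means tissue-nonspecific alkaline phosphatase inhibition above about 50% at 20 µM in the single-dose screen, limit read from the data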;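 further: 0% = DMSO negative control and 100% = EDTA positive control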
# Target sequence (P05186 whole entry, looked up): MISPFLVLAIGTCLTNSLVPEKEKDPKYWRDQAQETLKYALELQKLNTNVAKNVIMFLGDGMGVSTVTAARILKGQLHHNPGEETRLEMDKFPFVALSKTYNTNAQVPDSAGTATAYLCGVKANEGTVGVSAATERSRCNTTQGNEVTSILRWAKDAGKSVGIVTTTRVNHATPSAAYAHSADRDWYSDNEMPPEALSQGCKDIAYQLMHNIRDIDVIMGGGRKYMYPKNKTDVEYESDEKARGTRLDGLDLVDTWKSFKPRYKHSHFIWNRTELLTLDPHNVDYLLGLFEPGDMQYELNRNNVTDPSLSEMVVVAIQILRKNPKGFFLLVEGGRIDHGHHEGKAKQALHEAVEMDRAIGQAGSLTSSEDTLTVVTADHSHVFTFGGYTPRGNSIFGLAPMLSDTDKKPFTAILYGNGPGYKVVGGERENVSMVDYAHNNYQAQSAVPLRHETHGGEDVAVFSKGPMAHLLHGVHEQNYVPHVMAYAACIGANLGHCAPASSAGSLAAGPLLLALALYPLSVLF
# TNAP act hiacc – activators of human TNAP at high phosphate acceptor concentration. P05186. purified TNAP, CDP-star luminescence, 1 M DEA, 30 min; active compounds read high; 0 = EDTA background, 1 = DMSO-only activity. activation factor at 20 µM. 200,000 tested, under 10 active;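 active means activation factor at least 2 at 20 µM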
#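 system = human TNAP | amount = enzyme diluted 1/800 final | reagent = 100 µM CDP-star substrate | signal = luminescent substrate turnover signal | dosing = one dose, 20 µM | benchmarks = EDTA negative control, DMSO positive control | measure = activation factor | timing = 30 min reaction, room temperature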
# BB579 growth dn – reduces growth of yeast BB579 in restrictive medium; inhibition, % at 10 µM; 140,000 tested, 0.51% active; S. cerevisiae BB579 growth, OD615, 48 h; AID 804;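 active means inhibition above a set limit, 3 SD over the mean compound inhibition, cut at about 44% in these data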
#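 controls = amphotericin B 10 µg/mL, positive | assay system = DeaD yeast strain BB579 | schedule = 48 h compound exposure at 30 °C after 4 h preincubation | detection = OD615 turbidity measurement | medium = restrictive CSMM-D medium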
# Yeast life ext – extends the lifespan of yeast | S. cerevisiae growth with nicotinamide, OD615; deaD strain in restrictive glucose medium | inhibition of the nicotinamide effect, % at 10 µM | 130,000 tested, 0.68% active | AID 775;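 active means inhibition above a set limit, placed 3 SD over the median of all compounds, cut at about 26% in these data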;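 further: 0% = nicotinamide-treated wells and 100% = cells grown without nicotinamide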
#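 assay system = DeaD-strain S. cerevisiae | buffer or medium = restrictive glucose medium | reagent = 1.5 mM nicotinamide | compound = 10 µM single point, 0.25% DMSO | incubation = 48 h compound exposure at 30 °C, humidified | signal = OD615 measurement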
# TNAP inh hi DEA – TNAP (human) inhibition, high acceptor. 200,000 tested, 0.03% active. inhibition, % at 20 µM. purified TNAP, CDP-star luminescence, 1 M DEA. P05186. AID 1135;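 active means over 50% inhibition of tissue-nonspecific alkaline phosphatase at 20 µM in the single-dose screen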;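 further: plate controls were DMSO wells for no effect and EDTA-quenched wells as full inhibition for full effect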
# RAM inhibit – yeast RAM network inhibition; S. cerevisiae dse1pr::URA3 reporter, 5-FOA growth OD615, 2 d; analog-sensitive cbk1-as2 kinase mutant strain; inhibition, % at 50 µM; 190,000 tested, 1.8% active; AID 868;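 active means inhibition above a set limit, 3 SD over mean compound inhibition, cut at about 8.4% in these data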;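 further: 0% = DMSO-only wells with no growth and 100% = 10 µM 1-NA-PP1 full growth; inhibition rescues growth on 5-FOA so higher OD means more RAM inhibition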
# Starred values were filed as active, the others as inactive; / = not tested or not shown.
SMILES,TNAP inh no acc,TNAP act hiacc,BB579 growth dn,Yeast life ext,TNAP inh hi DEA,RAM inhibit
O=C(CSCc1cnn(-c2ccccc2)c1-n1cccc1)NCc1ccc2c(c1)OCO2,-11,1,-42,-1,-5,11*
Cc1ccccc1OCc1nc2c3c(ncn2n1)-c1ccccc1CC31CCCC1,-10,1,-20,1,3,11*
O=C1C(Cl)=C(N2CCCCC2)C(=O)C(Cl)=C1c1cnc(N2CCCCC2)s1,32,0.9,-28,/,11,9.5*
COc1cc(/C=N/NC(=O)c2cc(-c3c(C)nn(-c4ccccc4)c3C)n[nH]2)ccc1O,-44,1,/,/,1,-1
CC1(CCc2ccccc2)NC(=S)N(c2ccccc2)N1 (stereo unspecified),4,1,96*,-8,-4,0
Cc1cccc(C(=O)Nc2cc(OCc3cccc(F)c3)c(Cl)cc2Cl)c1,-1,1,-60,-15,-1,9.4*
O=C(COC(=O)Cc1c(Cl)cccc1Cl)Nc1ccccc1-c1ccccc1,-12,1,-61,2,-4,10*
CCCCNC(=O)Nc1nnc(-c2ccc(Cl)cc2)o1,-11,1,-66,-9,-2,4
Cn1nc(C(F)(F)F)c(/C=N/OC(=O)c2ccc(Cl)cc2)c1Cl,3,1,-30,-7,-2,5
Cc1nn(-c2ccccc2)c2c1C(c1ccc([N+](=O)[O-])cc1)N1C(=N2)C(=O)Nc2ccccc21 (stereo unspecified),1,1,-39,2,4,5
CCOC(=O)/C(C#N)=C1\Nc2ccccc2N=C1N(CC(C)C)CC(C)C,7,0.9,-99,12,8,8.9*
Cc1ccc(C(=O)NC(=O)OCCn2c(C)cnc2[N+](=O)[O-])cc1,-8,1,/,/,0,3
CN(CCNC(=O)c1ccc(N2CCCC2=O)cc1)CCc1ccccc1,-10,1,-31,6,-1,0
O=c1c(Cl)c(Cl)cnn1Cc1nnc(-c2ccccc2Br)o1,-9,1,/,/,-2,2
O=C(O)Cc1ccc(N=Cc2c(O)ccc3ccccc23)cc1,1,1,-30,57*,-2,0
COc1ccc(/C=C2/SC(=O)N(NS(=O)(=O)c3ccccc3)C2=S)cc1OC,6,1,12,32*,4,5
CCN(CC)CCCNC(=O)CCC(=O)NNc1nc2ccccc2c2nc(C)nn12,-212,1,/,/,0,2
Cc1ccc(-c2noc(CN(C(=O)CCCCCN3C(=O)c4ccccc4C3=O)C(C)C)n2)cc1,3,1,-2,8,3,9.8*
CNC(=S)NNC(=O)c1sccc1OCc1ccc(Cl)cc1Cl,-3,1,-21,-18,4,2
O=C(CSc1cn(Cc2cccc(F)c2)c2ccccc12)NCc1ccc(F)cc1,1,1,-16,6,0,9.9*
CCn1c(C)c(C(C)=O)c(SC)nc1=S,-10,0.9,-10,0,9,2
O=C(O)c1ccccc1SCC(=O)N1c2ccccc2Sc2ccccc21,-23,1,-43,13,-4,11*
CCOC(=O)N1c2ccccc2Sc2ccccc21,-4,1.1,/,/,-6,2
C=CCOc1c(Br)cc(CNc2ccc(NC(=O)CCC)cc2)cc1OCC,-1,1,-34,-15,2,3
COc1ccc(Cc2nnc3c4cnn(C)c4ncn23)cc1,35,1,-10,-7,-3,1
SMILES,TNAP inh no acc,TNAP act hiacc,BB579 growth dn,Yeast life ext,TNAP inh hi DEA,RAM inhibit
CCOC(=O)C1CSC(CC(=O)Nc2ccc(Cl)c(Cl)c2)C(=O)N1 (stereo unspecified),-5,1.1,-13,-24,-8,1
Cc1ccc(S(=O)(=O)C/N=C(/NC(=S)N(c2ccccc2)c2ccccc2)c2ccccc2)cc1,-22,1,-46,46*,-3,1
COC(=O)CCCCC1SCC(NC(=O)c2ccccc2)C1OC(C)=O (stereo unspecified),-14,1.1,/,/,-8,9.2*
CCOC(=O)C1=C(C)N(CCCC(=O)O)C(=O)NC1c1ccccc1OS(=O)(=O)c1ccc(C)cc1 (stereo unspecified),-9,1,-5,-1,-2,8.4*
N=C(N)SCc1ccccn1,51*,1,-18,3,-2,1
COc1ccc(/C=N/OCC(=O)NCC(C)C)c(OC)c1,-19,1.1,/,/,-7,1

# Compound activity deposited in PubChem BioAssay by several laboratories.
